ChEMBL document CHEMBL1140227, “Histone deacetylase inhibitors through click chemistry” (J Med Chem, 2008)

Assays:
Assay type in all cases: functional
M14 = assay: Growth inhibition of human M14 cells at 10 uM relative to control; conditions: values are per cent of control
Procedure, shortened: (§1)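 Single-dose preliminary screen in the NCI human cancer cell line panel, run by the NIH. Percent inhibition of cell line growth was calculated by comparison with untreated samples.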

Malme-3M = assay: Growth inhibition of human MALME-3M cells at 10 uM relative to control; conditions: values are per cent of control; procedure, shortened: as §1
SK-MEL-2 = assay: Growth inhibition of human SK-MEL-2 cells at 10 uM relative to control; conditions: values are per cent of control; procedure, shortened: as §1
SK-MEL-28 = assay: Growth inhibition of human SK-MEL-28 cells at 10 uM relative to control; conditions: values are per cent of control; procedure, shortened: as §1
UACC-257 = assay: Growth inhibition of human UACC257 cells at 10 uM relative to control; conditions: values are per cent of control
Procedure, shortened: (§2)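 Single-dose NCI human tumour cell line screen, run by the NIH. Percent inhibition of cell line growth was calculated by comparison with untreated samples.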

UACC-62 = assay: Growth inhibition of human UACC62 cells at 10 uM relative to control; conditions: values are per cent of control; procedure, shortened: as §2
DU-145 = assay: Growth inhibition of human DU145 cells at 10 uM relative to control; conditions: values are per cent of control; procedure, shortened: as §1
PC-3 = assay: Growth inhibition of human PC3 cells at 10 uM relative to control; conditions: values are per cent of control; procedure, shortened: as §1
SF-268 = assay: Growth inhibition of human SF268 cells at 10 uM relative to control; conditions: values are per cent of control; procedure, shortened: as §1
SF-295 = assay: Growth inhibition of human SF295 cells at 10 uM relative to control; conditions: values are per cent of control; procedure, shortened: as §1
SF-539 = assay: Growth inhibition of human SF539 cells at 10 uM relative to control; conditions: values are per cent of control; procedure, shortened: as §1
SNB-19 = assay: Growth inhibition of human SNB19 cells at 10 uM relative to control; conditions: values are per cent of control; procedure, shortened: as §1
SNB-75 = assay: Growth inhibition of human SNB75 cells at 10 uM relative to control; conditions: values are per cent of control; procedure, shortened: as §2
U-251 = assay: Growth inhibition of human U251 cells at 10 uM relative to control; conditions: values are per cent of control; procedure, shortened: as §2
cells [1] = conditions: Homo sapiens, Cancer cell lines
cells [2] = conditions: Homo sapiens, Cancer cell lines; remark: listed apart in the source
Leukemia cell = assay: cells; conditions: Homo sapiens
cells [3] = conditions: Homo sapiens, Cancer cell lines; remark: listed apart in the source
Melanoma cell = assay: cells; conditions: Homo sapiens
cells [4] = conditions: Homo sapiens, Cancer cell lines; remark: listed apart in the source
cells [5] = conditions: Homo sapiens, Cancer cell lines; remark: listed apart in the source
A549 = assay: Growth inhibition of human A549 cells at 10 uM relative to control; conditions: values are per cent of control; procedure, shortened: as §1
EKVX = assay: Growth inhibition of human EKVX cells at 10 uM relative to control; conditions: values are per cent of control; procedure, shortened: as §1
HOP-62 = assay: Growth inhibition of human HOP62 cells at 10 uM relative to control; conditions: values are per cent of control; procedure, shortened: as §1
HOP-92 = assay: Growth inhibition of human HOP92 cells at 10 uM relative to control; conditions: values are per cent of control; procedure, shortened: as §1
NCI-H226 = assay: Growth inhibition of human NCI-H226 cells at 10 uM relative to control; conditions: values are per cent of control; procedure, shortened: as §1
NCI-H23 = assay: Growth inhibition of human NCI-H23 cells at 10 uM relative to control; conditions: values are per cent of control; procedure, shortened: as §1
NCI-H322M = assay: Growth inhibition of human NCI-H322M cells at 10 uM relative to control; conditions: values are per cent of control; procedure, shortened: as §1
NCI-H460 = assay: Growth inhibition of human NCI-H460 cells at 10 uM relative to control; conditions: values are per cent of control; procedure, shortened: as §1
NCI-H522 = assay: Growth inhibition of human NCI-H522 cells at 10 uM relative to control; conditions: values are per cent of control; procedure, shortened: as §1
COLO 205 = assay: Growth inhibition of human COLO205 cells at 10 uM relative to control; conditions: values are per cent of control; procedure, shortened: as §1
HCC 2998 = assay: Growth inhibition of human HCC2998 cells at 10 uM relative to control; conditions: values are per cent of control; procedure, shortened: as §1

In the case of `O=C(/C=C/c1cn(CC(=O)Nc2ccccc2)nn1)NO`, the growth, % of control at 10 µM (M14) was 60%, the growth, % of control at 10 µM (Malme-3M) was 21.4% and the growth, % of control at 10 µM (SK-MEL-2) was 51.1%. It also gave a growth, % of control at 10 µM (SK-MEL-28) of 93.4%, a growth, % of control at 10 µM (UACC-257) of 54.4% and a growth, % of control at 10 µM (UACC-62) of 70.8%. It also gave a growth, % of control at 10 µM (DU-145) of 87.8%, a growth, % of control at 10 µM (PC-3) of 79.7% and a growth, % of control at 10 µM (SF-268) of 66.8%. For the same compound, the growth, % of control at 10 µM (SF-295) was 81.3%, the growth, % of control at 10 µM (SF-539) was 107% and the growth, % of control at 10 µM (SNB-19) was 105%. The growth, % of control at 10 µM (SNB-75) was 88.5%, the growth, % of control at 10 µM (U-251) was 86.6% and the growth percent at 10 µM (cells [1]) was 71%. For the same compound, the inhibition at 10 µM (cells [2]) was 74%, the inhibition at 10 µM (Leukemia cell) was 84% and the growth percent at 10 µM (cells [3]) was 90%. The inhibition at 10 µM (Melanoma cell) was 69%, the inhibition at 10 µM (cells [4]) was 89% and the inhibition at 10 µM (cells [5]) was 68%. It also gave a growth, % of control at 10 µM (A549) of 91.2%, a growth, % of control at 10 µM (EKVX) of 70.5% and a growth, % of control at 10 µM (HOP-62) of 43.1%. It also gave a growth, % of control at 10 µM (HOP-92) of 67.8%, a growth, % of control at 10 µM (NCI-H226) of 94.1% and a growth, % of control at 10 µM (NCI-H23) of 82.8%. For the same compound, the growth, % of control at 10 µM (NCI-H322M) was 41.8%, the growth, % of control at 10 µM (NCI-H460) was 86.1% and the growth, % of control at 10 µM (NCI-H522) was 41%. For the same compound, the growth, % of control at 10 µM (COLO 205) was 117% and the growth, % of control at 10 µM (HCC 2998) was 83.5%.
